Results taken from ChEMBL document CHEMBL1158829, “Oxygenated pimarane diterpenes from Kaempferia marginata” (J Nat Prod, 2005).
Converted amounts (≈) assume the structure as drawn.

Legend:
[1] = system: Mycobacterium tuberculosis; experiment: Antitubercular activity against Mycobacterium tuberculosis H37Ra after 4 days by microplate alamar blue assay; format: functional; settings: 96 h
In short: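 Mycobacterium tuberculosis H37Ra tested by Microplate Alamar Blue Assay, reporting minimum inhibitory concentration (MIC). Rifampicin, kanamycin and isoniazid were the positive controls.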

Plasmodium falciparum = experiment: Antimalarial activity against multidrug-resistant Plasmodium falciparum K1 after 42 hrs by [3H]hypoxanthine uptake; format: functional, organism-based
In short: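 Plasmodium falciparum K1 (multidrug-resistant) was kept in continuous culture. In vitro activity was quantified with a microculture radioisotope technique.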

Candida albicans = experiment: Antifungal activity against Candida albicans ATCC 90028 by XTT assay; format: functional, organism-based
In short: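 Candida albicans ATCC 90028 tested by a tetrazolium/formazan colorimetric method, with IC50 as the read-out. Amphotericin B served as the positive control and DMSO as the negative control.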

## C=C[C@]1(C)C=C2CC[C@]3(C)[C@](C)(CC[C@H](C(C)=O)[C@]3(C)O)[C@@]2(C)CC1
[1]
  MIC: 50 mg/L (≈ 145 µM)

## C=C[C@]1(C)C=C2CC[C@H]3C(C)(C)C[C@H](O)[C@H](O)[C@]3(C)[C@H]2[C@H](O)C1
Plasmodium falciparum
  IC50: 8.8 mg/L (≈ 27.5 µM)
[1]
  MIC: > 100 mg/L
Candida albicans
  IC50: 17.5 mg/L (≈ 54.6 µM)

## C=C[C@]1(C)C=C2CC[C@]3(C)[C@](C)(CCC[C@]3(C)O)[C@@]2(C)CC1
[1]
  MIC: 25 mg/L (≈ 82.6 µM)

## C=C[C@]1(C)C=C2CC[C@H]3C(C)(C)CC[C@H](O)[C@]3(C)[C@H]2[C@H](O)C1
Plasmodium falciparum
  IC50: 3.2 mg/L (≈ 10.5 µM)

## C=C[C@]1(C)C=C2[C@H](O)C[C@H]3C(C)(C)CC[C@H](O)[C@]3(C)[C@H]2[C@H](O)C1
[1]
  MIC: > 100 mg/L

## C=C[C@]1(C)C=C2C(=O)C[C@H]3C(C)(C)C[C@H](O)[C@H](O)[C@]3(C)[C@H]2CC1
[1]
  MIC: > 100 mg/L
